Activity calls are given as the source filed them. The rule behind the calls is not given here.
Legend:
[1] = Antiproliferative activity against human EAhy926 cells measured after 48 hrs by MTT assay; type: functional, cell-based; conditions: EA.hy 926, 48 h
[2] = Aqueous solubility of the compound; type: physicochemical
Gallus gallus = organism: Gallus gallus; experiment: Antiangiogenic activity against 5-day-old chicken egg chorioallantoic membrane at 0.3 to 30 uM/disc incubated for 48 hrs by microscopic analysis; type: functional, tissue-based
EA.hy 926 [3] = experiment: Antimigratory activity against human EAhy926 cells assessed as inhibition of VEGF-induced cell migration incubated for 24 hrs by wound healing assay; type: functional, cell-based
Summary of the method: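 Wound-healing scratch assay in EA.HY926 endothelial cells with VEGF stimulation. Compound tested across 0.3 to 30, with Endostar as positive control. Migration was compared against untreated cells.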

EA.hy 926 [4] = experiment: Antiangiogenic activity against human EAhy926 cells assessed as inhibition of VEGF-induced capillary-like tube formation measured after 24 hrs by phase contrast microscopic analysis; type: functional, cell-based
Summary of the method: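 EA.HY926 cells were plated on Matrigel-coated wells and treated for 24 h at 0.3–30. Capillary-like tubules with multicentric junctions were scored by imaging against compound-free controls.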

| SMILES | IC50 [1] | also measured |
| --- | --- | --- |
| CC(C)Cn1c2ccccc2c2ccnc(CNCCCCNCc3nccc4c5ccccc5n(CC(C)C)c34)c21 | 8.06 µM | – |
| c1ccc(CCCn2c3ccccc3c3ccnc(CNCCCCNCc4nccc5c6ccccc6n(CCCc6ccccc6)c45)c32)cc1 | 4.78 µM | – |
| CCCCn1c2ccccc2c2ccnc(CNCCCCNCc3nccc4c5ccccc5n(CCCC)c34)c21 | 4.37 µM | – |
| c1ccc(CCCn2c3ccccc3c3ccnc(CNCCCCCCNCc4nccc5c6ccccc6n(CCCc6ccccc6)c45)c32)cc1 | 3.22 µM | – |
| c1ccc(Cn2c3ccccc3c3ccnc(CNCCCCCCNCc4nccc5c6ccccc6n(Cc6ccccc6)c45)c32)cc1 | 3.81 µM | – |
| CCCCCCn1c2ccccc2c2ccnc(CNCCCCNCc3nccc4c5ccccc5n(CCCCCC)c34)c21 | 8.93 µM | – |
| CCCCn1c2ccccc2c2ccnc(CNCCCCCCNCc3nccc4c5ccccc5n(CCCC)c34)c21 | 2.92 µM | – |
| CCCCCCn1c2ccccc2c2ccnc(CNCCCCCCNCc3nccc4c5ccccc5n(CCCCCC)c34)c21 | 8.2 µM | – |
| CC(C)Cn1c2ccccc2c2ccnc(CNCCCCCCNCc3nccc4c5ccccc5n(CC(C)C)c34)c21 | 5.55 µM | – |
| Cn1c2ccccc2c2ccnc(CNCCCCNCc3nccc4c5ccccc5n(C)c34)c21 | 17 µM | – |
| CCCCCCn1c2ccccc2c2ccnc(CNCCCCCNCc3nccc4c5ccccc5n(CCCCCC)c34)c21 | 5.16 µM | – |
| CC(C)n1c2ccccc2c2ccnc(CNCCCCCCNCc3nccc4c5ccccc5n(C(C)C)c34)c21 | 8.56 µM | – |
| c1ccc(CCCn2c3ccccc3c3ccnc(CNCCCNCc4nccc5c6ccccc6n(CCCc6ccccc6)c45)c32)cc1 | 9.35 µM | – |
| CCCCCCCCn1c2ccccc2c2ccnc(CNCCCCCNCc3nccc4c5ccccc5n(CCCCCCCC)c34)c21 | 8 µM | – |
| COc1ccc(/C=C\c2cc(OC)c(OC)c(OC)c2)cc1OP(=O)(O)O [FOSBRETABULIN] | 6.4 µM | – |
| CCn1c2ccccc2c2ccnc(CNCCCNCc3nccc4c5ccccc5n(CC)c34)c21 | 7.77 µM | – |
| CCCCCCCCn1c2ccccc2c2ccnc(CNCCCCNCc3nccc4c5ccccc5n(CCCCCCCC)c34)c21 | 9.33 µM | – |
| Fc1ccc(Cn2c3ccccc3c3ccnc(CNCCCCNCc4nccc5c6ccccc6n(Cc6ccc(F)cc6)c45)c32)cc1 | 4.96 µM | – |
| Cl.c1ccc2c(c1)[nH]c1c(CNCCCCNCc3nccc4c3[nH]c3ccccc34)nccc12 | 25.8 µM | solubility [2]: > 10000 µg/mL |
| c1ccc(CCCn2c3ccccc3c3ccnc(CNCCCCCNCc4nccc5c6ccccc6n(CCCc6ccccc6)c45)c32)cc1 | 2.76 µM | – |
| CCCCn1c2ccccc2c2ccnc(CNCCCNCc3nccc4c5ccccc5n(CCCC)c34)c21 | 8.39 µM | – |
| CCCCn1c2ccccc2c2ccnc(CNCCCCCNCc3nccc4c5ccccc5n(CCCC)c34)c21 | 2.16 µM | Activity (Gallus gallus): Active; inhibition (EA.hy 926 [3]): Dose-dependent effect; inhibition (EA.hy 926 [4]): Dose-dependent effect |
| CCCCCCn1c2ccccc2c2ccnc(CNCCCNCc3nccc4c5ccccc5n(CCCCCC)c34)c21 | 9.23 µM | – |
| Fc1ccc(Cn2c3ccccc3c3ccnc(CNCCCNCc4nccc5c6ccccc6n(Cc6ccc(F)cc6)c45)c32)cc1 | 8.87 µM | – |
| Cn1c2ccccc2c2ccnc(CNCCCCCCNCc3nccc4c5ccccc5n(C)c34)c21 | 11.5 µM | – |
| Clc1cccc(Cn2c3ccccc3c3ccnc(CNCCCCCNCc4nccc5c6ccccc6n(Cc6cccc(Cl)c6)c45)c32)c1 | 4.69 µM | – |
| CCn1c2ccccc2c2ccnc(CNCCCCNCc3nccc4c5ccccc5n(CC)c34)c21 | 5.36 µM | – |
| c1ccc(Cn2c3ccccc3c3ccnc(CNCCCNCc4nccc5c6ccccc6n(Cc6ccccc6)c45)c32)cc1 | 8.89 µM | – |
| c1ccc2c(c1)[nH]c1c(CNCCCCCNCc3nccc4c3[nH]c3ccccc34)nccc12 | 14.5 µM | – |
